The subject of test [1] is Radical scavenging activity. The test can be described thus: Antioxidant activity assessed as DPPH radical scavenging activity. Type of test: functional. The method in brief: (§1)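 DPPH radical bleaching, tested at 10, 50, 100 and 200 µM (printed as mM) following a published method, with resveratrol as reference.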
In general terms: The DPPH test is a chemical assay of radical scavenging.

In test [2] the test system is Radical scavenging activity. The test can be described thus: Antioxidant activity assessed as DPPH radical scavenging activity at 100 uM. The format is functional. The method in brief:
as §1

Test [3] concerns Radical scavenging activity. The test can be described thus: Antioxidant activity assessed as DPPH radical scavenging activity at 10 uM. Type of test: functional. A digest of the protocol: as §1
Test [4] concerns Radical scavenging activity. The test can be described thus: Antioxidant activity assessed as DPPH radical scavenging activity at 200 uM. The format is functional. A digest of the protocol:
as §1

Test [5] has as its system Radical scavenging activity. The test can be described thus: Antioxidant activity assessed as DPPH radical scavenging activity at 50 uM. Type of test: functional. A digest of the protocol: as §1
Test [6] in a line: Neuroprotective activity in ICR mouse cortical neuron cells assessed as prevention of excitotoxic neuronal death after 24 hrs by LDH assay. Type of test: functional. As to conditions: Cortical neurone, read-out: ED50 (the source's name). The method in brief: (§2)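 Primary cortical cultures from ICR mouse embryos at gestational day 15, plated on poly-D-lysine/laminin at 4.8 × 10⁵ cells/well in MEM with 5% FCS and mouse serum. Compound at 1–50 µM was co-applied with glutamate 50 µM for 24 h at 37 °C. LDH released into the medium was followed by NADH consumption with pyruvate, read at 340 nm. Mean ± SD of three observations.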

Test [7] relates to BV-2. The test can be described thus: Antiinflammatory activity against mouse BV2 microglia cells assessed as inhibition of LPS-induced NO production after 24 hrs. Type of test: functional. As to conditions: BV-2, 24 h, read-out: ED50 (the source's name). A digest of the protocol:
(§3)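 BV-2 murine microglia kept in DMEM with 10% FBS and penicillin/streptomycin (37 °C, 5% CO2). Cells were plated at 1 × 10⁵ cells/mL and stimulated with LPS 100 ng/mL, alone or with compound at 1, 10 or 50 µM, for 24 h at 37 °C. Nitrite in the medium was read by Griess reagent at 540 nm. Mean ± SD of three observations.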

Test [8] has as its system Cortical neurone. The test can be described thus: Neuroprotective activity in ICR mouse cortical neuron cells assessed as prevention of glutamate-induced neurotoxicity at 10 to 50 uM after 24 hrs by LDH assay. Type of test: functional. A digest of the protocol:
as §2

Test [9] has as its system BV-2. The test can be described thus: Antiinflammatory activity against mouse BV2 microglia cells assessed as inhibition of LPS-induced NO production at 10 to 50 uM after 24 hrs. Type of test: functional, cell-based. The method in brief: as §3
Test [10] deals with BV-2. The test can be described thus: Antiinflammatory activity against mouse BV2 microglia cells assessed as inhibition of LPS-induced NO production at 1 uM after 24 hrs. The format is functional, cell-based. The method in brief:
as §3

Test [11] concerns Cortical neurone. The test can be described thus: Neuroprotective activity in ICR mouse cortical neuron cells assessed as prevention of glutamate-induced neurotoxicity at 1 uM after 24 hrs by LDH assay. Type of test: functional. A digest of the protocol:
as §2

Active and inactive are the calls of the source. The calls are words filed in the database; no cut-off is given here.

In general, IC50 refers to the concentration needed to halve the response being measured.

As to `CC1CCN(C(=O)c2ccc(/C=C/c3ccc(O)c(O)c3)cc2)CC1`, the IC50 in test [1] was > 200 µM. The Activity in test [2] amounted to 31.5%; in test [3], 15.1%; in test [4], 48.6%; in [5], 21.3%.

As to `Oc1ccc(/C=C/c2cc(O)cc(O)c2)cc1` [RESVERATROL], the IC50 in test [1] is > 200 µM. For the same molecule, the Activity in test [2] amounted to 28.4%; in test [3] it was 9.45%; in test [4] it was 33.8%; in [5] it was 8.44%.

`O=C(NCCCN1CCCC1=O)c1ccc(/C=C/c2ccc(O)c(O)c2)cc1`: the IC50 in test [1] is > 200 µM. Moreover, the Activity came out at 28.4% in [2], 12.9% in test [3], 44% in [4] and 22.2% in test [5].

As for `COC(=O)/C=C/c1ccc(/C=C/c2ccc(O)c(O)c2)cc1`, the IC50 in [1] is > 200 µM. For the same molecule, the Activity was determined as 5.73% in [2], 5.91% in [3], 5.29% in test [4] and 5.31% in test [5].

Turning to `O=C(NCc1ccco1)c1ccc(/C=C/c2ccc(O)c(O)c2)cc1`, the EC50 in test [6] worked out at 58.3 µM; in the test on BV-2 [7], 820 nM. Also, in test [1], the IC50 was found to be 69 µM. In addition, the outcome in the test on Cortical neurone [8] and in the test on BV-2 [9] was Active. Further, the Activity came out at 48% in test [2], 21.9% in test [3], 79.2% in test [4] and 35.1% in test [5].

As for `CCOC(=O)c1cccc(NC(=O)c2ccc(/C=C/c3ccc(O)c(O)c3)cc2)c1`, in test [1], the half-inhibitory concentration (IC50) stood at 127 µM. The Activity worked out at 44.1% in test [2], 21.3% in test [3], 62.8% in [4] and 29.3% in test [5].

For the molecule `C=CCN1CCN(C(=O)c2ccc(/C=C/c3ccc(O)c(O)c3)cc2)CC1`, the IC50 in test [1] is 141 µM. Moreover, the Activity in test [2] was determined as 40%; in [3], 24.8%; in test [4], 62.4%; in [5], 31.2%.

For the molecule `O=C(Nc1ccccc1)c1ccc(/C=C/c2ccc(O)c(O)c2)cc1`, the IC50 in test [1] is > 200 µM. Further, the Activity worked out at 27.1% in test [2], 10.2% in test [3], 59.8% in test [4] and 17.6% in test [5].

As to `OC/C=C/c1ccc(/C=C/c2ccc(O)c(O)c2)cc1`, the IC50 in test [1] was > 200 µM. Also, the Activity in test [2] worked out at 11.5%; in [3] it was 6.82%; in test [4], 17.3%; in [5] it was 8.64%.

With `O=C(NCc1ccccc1F)c1ccc(/C=C/c2ccc(O)c(O)c2)cc1`, the concentration for half-maximal inhibition (IC50) in test [1] was 43.6 µM. Further, the Activity amounted to 52.3% in test [2], 29.8% in test [3], 88% in test [4] and 42.2% in [5].

For `CCCCCCCCCCNC(=O)c1ccc(/C=C/c2ccc(O)c(O)c2)cc1`, the IC50 in [1] turned out to be 47.9 µM. Moreover, the Activity in test [2] turned out to be 75.2%; in test [3], 18.5%; in test [4] it was 79.1%; in test [5] it was 42%.

In the case of `O=C/C=C/c1ccc(/C=C/c2ccc(O)c(O)c2)cc1`, the EC50 in test [6] was found to be 42.3 µM; in the test on BV-2 [7], 1510 nM. The IC50 in [1] is > 200 µM. In addition, the outcome with Cortical neurone [8], with BV-2 [10] and in the test with Cortical neurone [11] was Active. For the same molecule, the Activity came to 28.8% in [2], 13.2% in test [3], 54.4% in test [4] and 21.2% in [5].

Regarding `O=C(c1ccccc1)N1CCN(C(=O)c2ccc(/C=C/c3ccc(O)c(O)c3)cc2)CC1`, in test [1], the IC50 came out at 185 µM. Also, the Activity in [2] amounted to 36.7%; in [3], 17.2%; in test [4] it was 59.1%; in test [5], 24.6%.

As to `O=C(NCC1CCCO1)c1ccc(/C=C/c2ccc(O)c(O)c2)cc1` (configuration not stated), the IC50 in [1] was > 200 µM. In addition, the Activity was 26.5% in [2], 16.7% in [3], 31.7% in [4] and 18% in test [5].

As for `O=C(c1ccc(/C=C/c2ccc(O)c(O)c2)cc1)N1CCOCC1`, the IC50 in [1] is > 200 µM. Further, the Activity in [2] worked out at 19.1%; in test [3] it was 5.7%; in [4], 29.4%; in test [5], 10.2%.

Regarding `COC(=O)c1ccc(/C=C/c2ccc(O)c(O)c2)cc1`, the IC50 in test [1] was > 200 µM. For the same molecule, the Activity in test [2] is 16.5%; in test [3] it was 2.31%; in [4], 29.3%; in [5], 8.95%.

For the molecule `C=CCNC(=O)c1ccc(/C=C/c2ccc(O)c(O)c2)cc1`, the EC50 in test [6] is 29.6 µM; in the test with BV-2 [7] it was 1950 nM. In addition, the IC50 in test [1] worked out at 98.1 µM. The outcome in the test with Cortical neurone [8] and in the test on BV-2 [9] was Active. For the same molecule, the Activity in [2] is 41.7%; in [3], 15%; in test [4] it was 74.1%; in test [5], 29%.

Consider `O=C(CNC(=O)c1ccccc1)OCc1ccc(/C=C/c2ccc(O)c(O)c2)cc1`, for which the IC50 in test [1] is > 200 µM. Further, the Activity in test [2] came to 33.2%; in [3] it was 21.2%; in [4] it was 46.9%; in [5], 28.1%. In the test with Cortical neurone [11], the outcome was Active.

For `O=C(NC1CCCCC1)c1ccc(/C=C/c2ccc(O)c(O)c2)cc1`, in test [1], the IC50 is 128 µM. The Activity in [2] amounted to 40.2%; in test [3] it was 17.2%; in test [4], 68.7%; in test [5], 22.5%.

As for `O=C(c1ccc(/C=C/c2ccc(O)c(O)c2)cc1)N1CCC(Cc2ccccc2)CC1`, in [1], the half-maximal inhibitory concentration (IC50) was > 200 µM. Also, in the test with BV-2 [7], the EC50 is 1120 nM. The outcome with Cortical neurone [8] and in the test with BV-2 [10] was Active. The Activity in test [2] was 17.4%; in test [3] it was 4.75%; in [4], 25.8%; in test [5], 10.1%.

These data come from ChEMBL document CHEMBL1153600, “Synthesis of novel trans-stilbene derivatives and evaluation of their potent antioxidant and neuroprotective effects” (Eur J Med Chem, 2009).
